Substrate in data set [1]: O[C@@H]1[C@@H](O)[C@H](OCc2ccccc2)OC[C@H]1O
The experiment in a line: (§1) Activity at Neisseria meningitidis lgtC by UV-VIS spectroscopy. The essentials: (§2)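 Continuous coupled assay: UDP release from LgtC-catalysed galactose transfer (UDP-Gal donor) coupled to NADH oxidation, followed at 340 nm (ε = 6.22 mM–1cm–1) in a temperature-controlled spectrophotometer. Initial rates were fitted directly to obtain kinetic parameters (kcat, Km, kcat/Km).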

Substrate in data set [2]: O=C(OC[C@H]1O[C@@H](O)[C@@H](O)[C@@H](O)[C@@H]1O)c1ccccc1
The description is as §1. The essentials:
as §2

Substrate in data set [3]: OC[C@H]1O[C@@H](O[C@H]2[C@H](O)[C@@H](O)[C@H](OCc3ccccc3)O[C@@H]2CO)[C@H](O)[C@@H](O)[C@@H]1O
The description is as §1. The method, boiled down:
as §2

In data set [4] the target is LACTOSE, ANHYDROUS
The data set is described as §1. The method, boiled down:
as §2

Substrate in data set [5]: OC[C@H]1OC(O)[C@H](O)[C@@H](O)[C@@H]1O
The experiment in a line: (§3) Ratio of Kcat to Km for Neisseria meningitidis lgtC. The essentials:
as §2

Substrate in data set [6]: CCCCCCCCO[C@@H]1O[C@H](CO)[C@@H](O)[C@H](O)[C@H]1O
The data set is described as §3. The method, boiled down: as §2

Substrate in data set [7]: O[C@@H]1[C@@H](O)[C@H](OCc2ccccc2)OC[C@H]1O
Described as §3. The method, boiled down:
as §2

Substrate in data set [8]: O[C@H]1[C@H](O)[C@@H](O)[C@H](O)[C@@H](O)[C@H]1O
The data set is described as §3. The method, boiled down: as §2

Substrate in data set [9]: CCCCCCCCO[C@@H]1OC[C@@H](O)[C@H](O)[C@H]1O
Described as §3. The method, boiled down: as §2

Substrate in data set [10]: OC[C@H]1OC(O)[C@@H](O)[C@@H](O)[C@@H]1O
Described as §3. The essentials:
as §2

Substrate in data set [11]: O=C[C@H](O)[C@@H](O)[C@H](O)CO
Described as §3. The essentials: as §2

Substrate in data set [12]: O[C@@H]1[C@H](O)[C@@H](O)OC[C@H]1O
The description is as §3. The method, boiled down:
as §2

Substrate in data set [13]: OC1OC[C@@H](O)[C@@H](O)[C@@H]1O
The description is as §3. The essentials:
as §2

Substrate in data set [14]: O=C[C@H](O)[C@@H](O)[C@@H](O)[C@H](O)CO
Described as §3. The essentials: as §2

Substrate in data set [15]: O=C(OC[C@H]1O[C@@H](O)[C@@H](O)[C@@H](O)[C@@H]1O)c1ccccc1
The data set is described as §3. The essentials:
as §2

Substrate in data set [16]: CCCCCCCCO[C@@H]1O[C@H](CO)[C@H](O)[C@H](O)[C@H]1O
The data set is described as §3. The essentials: as §2

Substrate in data set [17]: O=C(O[C@@H]1CO[C@@H](O)[C@H](O)[C@H]1O)c1ccccc1
The data set is described as §3. The method, boiled down:
as §2

Substrate in data set [18]: OC[C@H]1O[C@@H](O[C@H]2[C@H](O)[C@@H](O)[C@H](OCc3ccccc3)O[C@@H]2CO)[C@H](O)[C@@H](O)[C@@H]1O
The description is as §3. The method, boiled down: as §2

The target in data set [19] is LACTOSE, ANHYDROUS
The description is as §3. The method, boiled down:
as §2

Substrate in data set [20]: OC[C@H]1OC(O)[C@H](O)[C@H](O)[C@@H]1O
The data set is described as §3. The essentials:
as §2

B1: Alpha 1,4 galactosyltransferase (Neisseria meningitidis), Q8KHJ3 (protein)
chain: MDIVFAADDNYAAYLCVAAKSVEAAHPDTEIRFHVLDAGISEANRAAVAANLRGGGNIRFIDVNPEDFAGFPLNIRHISITTYARLKLGEYIADCDKVLYLDIDVLVRDSLKPLWDTDLGDNWLGACIDLFVERQNAYKQKIGMADGEYYFNAGVLLINLKKWRQHDIFKMACEWVEQYKDVMQYQDQDILNGLFKGGVCYANSRFNFMPTNDAFMANRFASRHTDPLYRDRTYTAMPVAVSHYCGPAKPWHRDCTAWGAERFTELAGSLTSVPEEWRGKLAVPHRVFPTKRMLQRWRRKLSARFLRKIY
Consider B1, for which the Km – broadly, the substrate concentration at which the rate is half of its maximum – is 15 mM in data set [1]; 30 mM in data set [2]; 35 mM in data set [3]; 40 mM in the data set with LACTOSE, ANHYDROUS [4]. For the same protein, the kcat – broadly, the maximal rate divided by the concentration of active sites – in data set [1] is 10 s⁻¹; in data set [2] it was 2.5 s⁻¹; in data set [3] it was 1 s⁻¹; in the data set with LACTOSE, ANHYDROUS [4] it was 160 s⁻¹. Further, the specificity constant (kcat/Km) (commonly the turnover number divided by the Michaelis constant) in data set [5] stood at 3.33 M⁻¹ s⁻¹; in [6], 23.3 M⁻¹ s⁻¹; in [7], 667 M⁻¹ s⁻¹; in data set [8], 3.33 M⁻¹ s⁻¹; in data set [9] it was 367 M⁻¹ s⁻¹; in [10] it was 5 M⁻¹ s⁻¹. Also, the kcat/Km came to 30 M⁻¹ s⁻¹ in [11]; 5 M⁻¹ s⁻¹ in data set [12]; 1.67 M⁻¹ s⁻¹ in data set [13]; 5 M⁻¹ s⁻¹ in data set [14]; 83.3 M⁻¹ s⁻¹ in [15]; 63.3 M⁻¹ s⁻¹ in data set [16]. For the same protein, the kcat/Km in data set [17] was 200 M⁻¹ s⁻¹; in data set [18], 28.3 M⁻¹ s⁻¹; with LACTOSE, ANHYDROUS [19], 4000 M⁻¹ s⁻¹; in data set [20], 0.833 M⁻¹ s⁻¹.
